According to ChEMBL document CHEMBL3046772, “Synthesis and antifeedant activity of new oxadiazolyl 3(2H)-pyridazinones” (2003):

What was measured:
Assay type in all cases: functional
Ostrinia furnacalis [1] = experiment: Antifeedant activity against fifth-instar larval stage of Ostrinia furnacalis (Asian corn borer) assessed as feeding deterrence index at 500 mg/kg after 24 hr by diet-choice assay
Method in brief: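 Newly moulted fifth-instar larvae offered artificial diet with compound added (dissolved in acetone, mixed into diet ingredients before preparation) at 500 mg/kg versus solvent-only control diet. Five replicates of 10 larvae. After 24 h, deterrency index (%) = [(C − T)/(C + T)] × 100, where C and T are amounts of control and treated diet eaten.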

Ostrinia furnacalis [2] = experiment: Antifeedant activity against fifth-instar larval stage of Ostrinia furnacalis (Asian corn borer) assessed as larval weight gain at 5 mg/kg after 5 days by diet-choice assay (reference value: 43.3 +/- 20.8 mg)
Ostrinia furnacalis [3] = experiment: Antifeedant activity against fifth-instar larval stage of Ostrinia furnacalis (Asian corn borer) assessed as larval weight gain at 20 mg/kg after 5 days by diet-choice assay (reference value: 43.3 +/- 20.8 mg)
Ostrinia furnacalis [4] = experiment: Antifeedant activity against fifth-instar larval stage of Ostrinia furnacalis (Asian corn borer) assessed as larval weight gain at 10 mg/kg after 5 days by diet-choice assay (reference value: 43.3 +/- 20.8 mg)

| SMILES | FDI (Ostrinia furnacalis [1]) | Activity (Ostrinia furnacalis [2]) | Activity (Ostrinia furnacalis [3]) | Activity (Ostrinia furnacalis [4]) |
| --- | --- | --- | --- | --- |
| Cc1ccc(-c2nnc(COc3cnn(C(C)(C)C)c(=O)c3Cl)o2)cc1 | 4.28% | – | – | – |
| CC(C)(C)n1ncc(OCc2nnc(-c3ccccc3F)o2)c(Cl)c1=O | 41.34% | – | – | – |
| CCc1ccc(-c2nnc(COc3cnn(C(C)(C)C)c(=O)c3Cl)o2)cc1 | 40.18% | – | – | – |
| CC(C)(C)n1ncc(OCc2nnc(-c3ccccc3)o2)c(Cl)c1=O | 57.61% | 42.3 mg | 6.6 mg | 16.2 mg |
| CC(C)(C)n1ncc(OCc2nnc(-c3cc(F)c(Cl)cc3Cl)o2)c(Cl)c1=O | 35.16% | – | – | – |
| COc1ccc(-c2nnc(COc3cnn(C(C)(C)C)c(=O)c3Cl)o2)cc1 | 38.45% | – | – | – |
| CC(C)(C)n1ncc(OCc2nnc(-c3ccc(Cl)cc3)o2)c(Cl)c1=O | 46.73% | – | – | – |
| CC(C)(C)n1ncc(OCc2nnc(-c3ccc(F)cc3)o2)c(Cl)c1=O | 51.08% | – | – | – |
| CC(C)(C)n1ncc(OCc2nnc(-c3cccc(F)c3)o2)c(Cl)c1=O | 51.67% | 38.4 mg | 8.7 mg | 22.6 mg |
| C/C=C(\C)C(=O)O[C@H]1C[C@@H](OC(C)=O)[C@@]2(C(=O)OC)CO[C@H]3[C@@H](O)[C@@](C)([C@]45O[C@@]4(C)[C@@H]4C[C@H]5O[C@@H]5OC=C[C@@]54O)[C@H]4[C@]1(CO[C@]4(O)C(=O)OC)[C@@H]32 [AZADIRACHTIN A] | 59.9% | 22 mg | 1.2 mg | 7.8 mg |
